Active and inactive are the calls of the source. No cut-off for these calls is given here.
Assays:
NCI-H460 [1] = test: Disruption of mitochondrial membrane potential in human NCI-H460 cells at 98 uM up to 1 hr by JC1/DAPI staining based confocal microscopic method; format: functional, cell-based
NCI-H460 [2] = test: Antiproliferative activity against human NCI-H460 cells using 1% DMSO/water compound formulation after 72 hrs by MTT assay; format: functional, cell-based; details: NCI-H460, 72 h
Method in brief: (§1)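 MTT anti-proliferation on NSCLC lines. Compounds dissolved in DMSO, diluted with water to 1% DMSO, then into growth medium (max 0.032% DMSO on cells); or dissolved in 10% (w/v) 2-HPβCD in water, then diluted (max 0.008% w/w 2-HPβCD in wells; vehicle controls at 0.008%). IC50 = concentration giving 50% loss of viability versus control cells. Cisplatin dissolved in water with stirring.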

A549 [3] = test: Antiproliferative activity against human A549 cells using 1% DMSO/water compound formulation after 72 hrs by MTT assay; format: functional, cell-based; details: A549, 72 h; method in brief: as §1
[4] = Solubility of the compound in 10% 2-HPbetaCD/water solution; format: physicochemical
HCC827 [5] = test: Antiproliferative activity against human HCC827 cells using 1% DMSO/water compound formulation after 72 hrs by MTT assay; format: functional, cell-based; details: HCC827, 72 h; method in brief: as §1
HCC827 [6] = test: Antiproliferative activity against human HCC827 cells using 10% 2-HPbetaCD compound formulation after 72 hrs by MTT assay; format: functional, cell-based; details: HCC827, 72 h; method in brief: as §1
[7] = Aqueous solubility of the compound in water; format: physicochemical; details: buffer
NCI-H460 [8] = test: Antiproliferative activity against human NCI-H460 cells using 10% 2-HPbetaCD compound formulation after 72 hrs by MTT assay; format: functional, cell-based; details: NCI-H460, 72 h; method in brief: as §1
NCI-H1975 [9] = test: Antiproliferative activity against human NCI-H1975 cells using 1% DMSO/water compound formulation after 72 hrs by MTT assay; format: functional, cell-based; details: NCI-H1975, 72 h; method in brief: as §1
[10] = Solubility of the compound in 1% DMSO/water solution; format: physicochemical; details: buffer
A549 [11] = test: Antiproliferative activity against human A549 cells using 10% 2-HPbetaCD compound formulation after 72 hrs by MTT assay; format: functional, cell-based; details: A549, 72 h; method in brief: as §1
NCI-H1975 [12] = test: Antiproliferative activity against human NCI-H1975 cells using 10% 2-HPbetaCD compound formulation after 72 hrs by MTT assay; format: functional, cell-based; details: NCI-H1975, 72 h; method in brief: as §1
HOP-62 [13] = test: Growth inhibition of human HOP62 cells after 24 hrs by SRB assay; format: functional; details: HOP-62, 24 h
NCI-H23 [14] = test: Growth inhibition of human NCI-H23 cells assessed as cell growth at 10 uM after 24 hrs by SRB assay relative to control; format: functional; details: NCI-H23, 24 h, read-out: Activity
Method in brief: (§2)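 NCI DTP one-dose screen: cells plated at density set by doubling rate, incubated overnight, then exposed to compound at 10 μM for 24 hours. Growth percentage from protein density at end versus start of experiment, relative to initial cell number.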

EKVX [15] = test: Growth inhibition of human EKVX cells assessed as cell growth at 10 uM after 24 hrs by SRB assay relative to control; format: functional; details: read-out: Activity; method in brief: as §2
NCI-H322M [16] = test: Growth inhibition of human NCI-H322M cells assessed as cell growth at 10 uM after 24 hrs by SRB assay relative to control; format: functional; details: read-out: Activity; method in brief: as §2
NCI-H460 [17] = test: Growth inhibition of human NCI-H460 cells assessed as cell growth at 10 uM after 24 hrs by SRB assay relative to control; format: functional; details: NCI-H460, 24 h, read-out: Activity; method in brief: as §2
HOP-62 [18] = test: Growth inhibition of human HOP62 cells assessed as cell growth at 10 uM after 24 hrs by SRB assay relative to control; format: functional; details: HOP-62, 24 h, read-out: Activity; method in brief: as §2
HOP-92 [19] = test: Growth inhibition of human HOP92 cells assessed as cell growth at 10 uM after 24 hrs by SRB assay relative to control; format: functional; details: HOP-92, 24 h, read-out: Activity; method in brief: as §2
NCI-H226 [20] = test: Growth inhibition of human NCI-H226 cells after 24 hrs by SRB assay; format: functional; details: NCI-H226, 24 h
EKVX [21] = test: Growth inhibition of human EKVX cells after 24 hrs by SRB assay; format: functional
A549 [22] = test: Growth inhibition of human A549 cells assessed as cell growth at 10 uM after 24 hrs by SRB assay relative to control; format: functional; details: A549, 24 h, read-out: Activity; method in brief: as §2
A549 [23] = test: Growth inhibition of human A549 cells after 24 hrs by SRB assay; format: functional; details: A549, 24 h
NCI-H460 [24] = test: Growth inhibition of human NCI-H460 cells after 24 hrs by SRB assay; format: functional; details: NCI-H460, 24 h
NCI-H322M [25] = test: Growth inhibition of human NCI-H322M cells after 24 hrs by SRB assay; format: functional
NCI-H522 = test: Growth inhibition of human NCI-H522 cells after 24 hrs by SRB assay; format: functional; details: NCI-H522, 24 h
NCI-H226 [26] = test: Growth inhibition of human NCI-H226 cells assessed as cell growth at 10 uM after 24 hrs by SRB assay relative to control; format: functional; details: NCI-H226, 24 h, read-out: Activity; method in brief: as §2
NCI-H23 [27] = test: Growth inhibition of human NCI-H23 cells after 24 hrs by SRB assay; format: functional; details: NCI-H23, 24 h
HOP-92 [28] = test: Growth inhibition of human HOP92 cells after 24 hrs by SRB assay; format: functional; details: HOP-92, 24 h
[29] = read-out: LC50 (the source's name)

Question: For `N#CC(C#N)=NNc1cccc(Cl)c1`, which Activity (NCI-H460 [1]) is on record?
Answer: Its Activity is “Active”.

Question: With `CC(C)c1n(Cc2ccc3ccccc3c2)cc[n+]1Cc1ccc2ccccc2c1.[Br-]` as the compound, how does the IC50 (NCI-H460 [2]) read?
Answer: The IC50 was 920 nM.

Question: What about the IC50 (A549 [3]) of the same compound?
Answer: The IC50 was 2540 nM.

Question: What about the solubility ([4]; 10% 2-HPbetaCD/water solution, read-out: solubility) of the same compound?
Answer: Its solubility is > 4400 µg/mL.

Question: What about the IC50 (HCC827 [5]) of the same compound?
Answer: The IC50 was 1290 nM.

Question: What about the IC50 (HCC827 [6]) of the same compound?
Answer: Its IC50 is 1140 nM.

Question: What about the solubility [7] of the same compound?
Answer: The solubility was < 500 µg/mL.

Question: What about the IC50 (NCI-H460 [8]) of the same compound?
Answer: Its IC50 is 860 nM.

Question: And the IC50 (NCI-H1975 [9])?
Answer: The IC50 was 690 nM.

Question: What about the solubility [10] of the same compound?
Answer: The solubility was “Soluble”.

Question: What about the IC50 (A549 [11]) of the same compound?
Answer: Its IC50 is 2130 nM.

Question: What about the IC50 (NCI-H1975 [12]) of the same compound?
Answer: Its IC50 is 620 nM.

Question: With `Cc1n(Cc2ccc3ccccc3c2)cc[n+]1Cc1ccc2ccccc2c1.[Br-]` as the compound, how does the IC50 (NCI-H460 [2]) read?
Answer: The IC50 was 2530 nM.

Question: What about the IC50 (A549 [3]) of the same compound?
Answer: Its IC50 is 3420 nM.

Question: And the GI50 (HOP-62 [13])?
Answer: The GI50 was 1600 nM.

Question: And the LC50 (HOP-62 [13])?
Answer: The LC50 was 45300 nM.

Question: What about the TGI (HOP-62 [13]) of the same compound?
Answer: Its TGI is 8350 nM.

Question: What about the growth at 10 µM (NCI-H23 [14]) of the same compound?
Answer: Its growth at 10 µM is 5.53%.

Question: And the growth at 10 µM (EKVX [15])?
Answer: The growth at 10 µM was 47%.

Question: And the solubility ([4]; buffer)?
Answer: Its solubility is > 4400 µg/mL.

Question: And the growth at 10 µM (NCI-H322M [16])?
Answer: The growth at 10 µM was 48.9%.

Question: What about the growth at 10 µM (NCI-H460 [17]) of the same compound?
Answer: Its growth at 10 µM is 9.12%.

Question: And the growth at 10 µM (HOP-62 [18])?
Answer: Its growth at 10 µM is 18%.

Question: What about the IC50 (HCC827 [5]) of the same compound?
Answer: The IC50 was 2340 nM.

Question: What about the growth at 10 µM (HOP-92 [19]) of the same compound?
Answer: Its growth at 10 µM is -20.3%.

Question: What about the IC50 (HCC827 [6]) of the same compound?
Answer: Its IC50 is 1980 nM.

Question: What about the solubility [7] of the same compound?
Answer: The solubility was < 500 µg/mL.

Question: And the GI50 (NCI-H226 [20])?
Answer: Its GI50 is 1850 nM.

Question: What about the LC50 (NCI-H226 [20]) of the same compound?
Answer: Its LC50 is 64100 nM.

Question: And the TGI (NCI-H226 [20])?
Answer: Its TGI is 10400 nM.

Question: And the GI50 (EKVX [21])?
Answer: Its GI50 is 2320 nM.

Question: And the LC50 (EKVX [21])?
Answer: Its LC50 is 52400 nM.

Question: And the TGI (EKVX [21])?
Answer: Its TGI is 17100 nM.

Question: And the IC50 (NCI-H460 [8])?
Answer: Its IC50 is 2700 nM.

Question: And the growth at 10 µM (A549 [22])?
Answer: The growth at 10 µM was 42.3%.

Question: And the GI50 (A549 [23])?
Answer: The GI50 was 3810 nM.

Question: What about the TGI (A549 [23]) of the same compound?
Answer: Its TGI is 21300 nM.

Question: And the CC50 (A549 [23]; [29])?
Answer: The CC50 was 66100 nM.

Question: What about the GI50 (NCI-H460 [24]) of the same compound?
Answer: The GI50 was 1590 nM.

Question: And the TGI (NCI-H460 [24])?
Answer: Its TGI is 10700 nM.

Question: And the CC50 (NCI-H460 [24]; [29])?
Answer: Its CC50 is 44000 nM.

Question: What about the IC50 (NCI-H1975 [9]) of the same compound?
Answer: Its IC50 is 830 nM.

Question: And the solubility [10]?
Answer: The solubility was “Soluble”.

Question: What about the GI50 (NCI-H322M [25]) of the same compound?
Answer: The GI50 was 2460 nM.

Question: What about the LC50 (lethal concentration 50%) (NCI-H322M [25]) of the same compound?
Answer: The LC50 (lethal concentration 50%) was 32900 nM.

Question: And the TGI (NCI-H322M [25])?
Answer: The TGI was 10400 nM.

Question: And the GI50 (NCI-H522)?
Answer: The GI50 was 256 nM.

Question: And the TGI (NCI-H522)?
Answer: Its TGI is 1810 nM.

Question: What about the CC50 (NCI-H522; [29]) of the same compound?
Answer: The CC50 was 6720 nM.

Question: What about the growth at 10 µM (NCI-H226 [26]) of the same compound?
Answer: Its growth at 10 µM is 19%.

Question: What about the IC50 (A549 [11]) of the same compound?
Answer: The IC50 was 3430 nM.

Question: And the GI50 (NCI-H23 [27])?
Answer: The GI50 was 717 nM.

Question: What about the TGI (NCI-H23 [27]) of the same compound?
Answer: The TGI was 2930 nM.

Question: And the CC50 (NCI-H23 [27]; [29])?
Answer: Its CC50 is 10400 nM.

Question: What about the GI50 (HOP-92 [28]) of the same compound?
Answer: The GI50 was 673 nM.

Question: What about the TGI (HOP-92 [28]) of the same compound?
Answer: Its TGI is 3640 nM.

Question: And the CC50 (HOP-92 [28]; [29])?
Answer: The CC50 was 26400 nM.

Question: And the IC50 (NCI-H1975 [12])?
Answer: Its IC50 is 750 nM.
